Bioassay records: PubChem, several laboratories
Only some compounds are listed: those with a hit (about 11% of all), similar ones and a draw of the others.
D1 mod: allosterically modulates the human D1 dopamine receptor. B-score at 10 µM. 58,000 tested, 5.9% active. P21728. HEK293 D1, CRE-luciferase, dopamine EC30 potentiation; actives deviate in either direction;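 active = luminescence count or its row- and column-corrected plate score outside the 99.7% band of the plate's sample wells, on either side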
Target sequence (P21728 whole entry, looked up): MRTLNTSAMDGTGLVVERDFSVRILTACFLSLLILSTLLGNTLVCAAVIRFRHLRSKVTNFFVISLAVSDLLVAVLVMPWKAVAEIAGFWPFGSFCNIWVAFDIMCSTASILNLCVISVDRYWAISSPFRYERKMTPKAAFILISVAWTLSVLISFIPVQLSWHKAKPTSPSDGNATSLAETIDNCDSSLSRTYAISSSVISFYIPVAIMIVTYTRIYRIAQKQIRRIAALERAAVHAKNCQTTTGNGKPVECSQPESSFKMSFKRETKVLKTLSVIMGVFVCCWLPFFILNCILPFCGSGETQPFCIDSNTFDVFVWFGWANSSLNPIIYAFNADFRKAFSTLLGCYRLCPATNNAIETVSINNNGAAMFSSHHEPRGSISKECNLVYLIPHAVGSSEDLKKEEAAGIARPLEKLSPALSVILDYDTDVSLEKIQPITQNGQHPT
M1 ag: agonists of M1 muscarinic receptor | CHO-M1 cells, Fluo-4 calcium fluorescence, agonist mode; stronger effect = higher value | B-score at 10 µM | 64,000 tested, 3% active;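 active = fluorescence rise, raw or as B-score row- and column-corrected plate score, outside the 99.7% band of its plate's samples, either direction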
M1 antag: M1 muscarinic receptor (rat) antagonism. AID 628. B-score at 10 µM. 64,000 tested, 3.4% active. CHO-M1 cells, Fluo-4 calcium, ACh EC80 antagonist mode; stronger effect = lower value;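 active = calcium fluorescence response, raw or row-and-column corrected B-score, differing from the plate sample mean either way at a set confidence level, mostly lower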
S1P1 ag pot: activates or potentiates agonism at human S1P1 receptor; S1P1 CRE-bla cells, forskolin, beta-lactamase FRET, potentiator mode; S1P1 agonist co-added at EC20, 2 nM; 100% = saturating reference agonist, 0% = basal; activation, % at 9.5 µM; 56,000 tested, 0.57% active;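 active = activation above a cutoff set at the mean activation of all tested compounds plus 3 SD, cut at about 54% in these data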;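 also: forskolin at 4 µM as EC80 and the EC20 agonist is SEW2871; 100% = SEW2871 at its EC100 plus forskolin at EC80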
S1P3 ag: agonists of human S1P3 receptor; Q99500; S1P3 NFAT-BLA reporter cells, agonism, FRET ratio; relative to 1 µM S1P, basal subtracted; activation, % at 4.5 µM; 60,000 tested, 0.1% active; AID 373;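 active = activation above the screen-wide mean plus 3 SD, cut at about 4.5% in these data, passing the limit was not always enough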
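Material: Human S1P3 NFAT-BLA reporter CHO cells | Incubation: Overnight plating, 4 h compound 37 °C, 2 h substrate RT | Signal: FRET β-lactamase substrate fluorescence, excitation 405 nm, 460/535 nm emission ratio, background-subtracted | Compound: 4.5 µM final, single dose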
M1 agonist conf: rat M1 muscarinic agonism, confirmation. 1,700 tested, 19% active. fluorescence change (max-min) at 10 µM. CHO-M1 cells, Fluo-4 calcium fluorescence, agonist mode; actives lie on both sides. shares compounds with M1 ag;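 active = fluorescence change differs from the solvent-only DMSO control mean at a set confidence level in both duplicate runs; inconclusive = differs from solvent-only control mean in just one of two runs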;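 also: an EC20 dose of acetylcholine follows compound addition during the same imaging run; raw fluorescence intensity difference in instrument units with no normalization to controls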
M4 ag counter: counter-screen for M1 agonists: activity at rat M4 receptor; shares compounds with M1 ag; CHO M4/Gqi5 cells, Fluo-4 calcium fluorescence, agonist mode; actives lie on both sides; fluorescence change (max-min) at 10 µM; 1,700 tested, 9% active; AID 1741;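 active = fluorescence change differing from the plate's solvent-only control wells at 99.7% confidence in both duplicates, whether higher or lower; inconclusive = differs from solvent controls in only one of two duplicates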
The depositor's hits bear a star; ? = inconclusive; nt = no result given.

SMILES | D1 mod | M1 ag | M1 antag | S1P1 ag pot | S1P3 ag | M1 agonist conf | M4 ag counter
CCOC(=O)C1CCCN(C(=O)c2sc3nc(-c4ccc(OC)cc4)cn3c2C)C1 (centres undefined) | -0.39 | -0.027 | -1.7 | 10 | 0 | nt | nt
O=C(CNc1ccc(Oc2ccccc2)cc1)N1CCOCC1 | -1.7 | 2.8* | -0.72 | -2 | 0 | ? | ?
COc1ccc(-c2cc(C(=O)N3CCOCC3)c3cc(C)ccc3n2)cc1 | -1.5 | 4.1* | -0.33 | nt | 0 | -9 | -33
c1cc(-c2nc3cc(Oc4ccc5oc(-c6ccncc6)nc5c4)ccc3o2)ccn1 | -0.52 | 1.9 | 0.22 | -7 | -1 | nt | nt
CCOC(=O)C1CCCN(C2CC(=O)N(c3ccc(C)c(C)c3)C2=O)C1 (centres undefined) | 1.2 | 1.2 | 0.22 | nt | -1 | nt | nt
Cc1ccc(-c2cc(C(=O)N3CCN(c4ncccn4)CC3)c3ccccc3n2)cc1 | -0.29 | 8.8* | -1.8 | -19 | -2 | -16 | -111*
COc1cccc(NC(=O)CSc2nncn2N)c1 | -0.97 | -0.35 | 0.024 | -2 | 0 | nt | nt
COc1ccc(CNn2c(C)nc3ccccc3c2=O)cc1 | nt | 5.6* | -0.51 | -24 | 0 | -8.3 | -17
COc1cc2nc(NCC3CCCO3)n3nc(-c4cccnc4)nc3c2cc1OC (centres undefined) | -2.2 | 2.9* | -3.9* | -25 | 0 | ? | -39
Cc1ccc(-n2ncc3c(N4CCCC4)ncnc32)c(C)c1 | nt | 0.18 | -0.18 | -11 | -3 | nt | nt
O=C(CCN1CCN(c2ccccc2F)CC1)Nc1ccccc1F | 2.9 | -0.21 | -0.51 | -24 | -1 | nt | nt
CCOC(=O)c1sc2nc(N3CCOCC3)c3c(c2c1N)CCC3 | 0.95 | 2* | -0.4 | -43 | -1 | ? | -44
CCCS(=O)(=O)c1c(S(=O)(=O)CCC)c2c3ccccc3ccn2c1C(N)=O | -0.14 | 1.9 | 0.3 | -8 | -2 | nt | nt
COc1ccc(CCNC2=NCC(C)S2)cc1 (centres undefined) | nt | 31* | -1.6 | -4 | -1 | -4.9 | ?
CCCOc1nc2c(c(=O)n(C)c(=O)n2C)n1Cc1cccc2ccccc12 | -0.95 | 3.6* | -0.7 | nt | nt | ? | -32
COc1cc(C2C3CN(C)CC=C3C(C#N)=C(N)C2(C#N)C#N)ccc1OC(C)C (centres undefined) | -4.9* | 5.1* | -0.35 | nt | nt | 30 | 31
Cc1ccc2c(c1)N(Cc1ccncc1)C(=O)C(C)O2 (centres undefined) | -0.098 | -0.1 | 0.58 | -14 | 0 | nt | nt
Cc1nnc(NC(=O)C2C3C=CC(O3)C2C(=O)O)s1 (centres undefined) | 0.23 | 3.4* | 0.59 | nt | nt | ? | -41
O=C(Cc1cccs1)N1CCN(c2nc(-c3ccc(Cl)cc3)cs2)CC1 | 0.11 | 3.5* | 0.47 | 30 | 0 | -28* | -60
CCOC(=O)N1CCC(NS(=O)(=O)c2ccc3c(c2)oc(=O)n3C)CC1 | 0.067 | -1.6 | -0.35 | -7 | -1 | nt | nt
CCCCCn1c(=O)[nH]c2cc(C(=O)NCCN(CC)CC)ccc2c1=O | -1.9 | -2.1* | -0.5 | nt | nt | -36* | -92
CCOc1ccc(S(=O)(=O)N(C)CCO)cc1-c1nc2c(C(C)(C)C)nn(C)c2c(=O)[nH]1 | nt | 5.6* | -1.8 | -38 | 0 | -13 | -33
CNC(=O)C1CC(=O)N(Cc2ccccc2)C(=Nc2ccc(OC)cc2)S1 (centres undefined) | -0.026 | 10* | -0.82 | 0 | -4 | ? | ?
CCOCC(=O)Nc1cc(-c2cn3cccnc3n2)ccc1C | -0.87 | -0.35 | 0.51 | nt | nt | nt | nt
COCCN1CN=C(Nc2nc3ccccc3s2)NC1 | -0.14 | 0.23 | 0.11 | 12 | -1 | nt | nt
SMILES | D1 mod | M1 ag | M1 antag | S1P1 ag pot | S1P3 ag | M1 agonist conf | M4 ag counter
CC(=O)NC1(C2CCCCC2=O)CCCCC1 (centres undefined) | -0.083 | 3.6* | 1.2 | 8 | -1 | -4 | -46
O=C(CSc1nnc(-c2ccccc2)n1Cc1ccco1)Nc1ccc2c(c1)OCCO2 | 0.34 | 3.5* | -0.018 | 4 | -2 | -11 | -40
O=C(CCCn1c(=O)oc2ccccc21)N1CCc2ccccc2C1 | 1 | 1.3 | 0.33 | nt | nt | nt | nt
COc1ccccc1N1CCN(C(=O)CSc2ncccc2-c2nc3ccccc3[nH]2)CC1 | -0.82 | 13* | -0.56 | nt | nt | ? | -62
Clc1ccc2[nH]c3c(NCC4CCCO4)ncnc3c2c1 (centres undefined) | -2.9 | 7.7* | -2.3 | 35 | 0 | 1 | -29
Cn1c(=O)[nH]c2cc(Cl)cnc21 | nt | 9.1* | 0.057 | 6 | -3 | 34 | -5.4
CCCCCOC(=O)CSc1nnc(-c2ccccc2)c(=O)[nH]1 | nt | nt | nt | 14 | -1 | nt | nt
O=C(C1CCC(=O)N1C1CCCCC1)N1CCN(c2ccc(F)cc2)CC1 (centres undefined) | 0.98 | 0.22 | 0.31 | 0 | 0 | nt | nt
COc1cccc(-c2nn(C)c3sc(C(=O)NCc4ccco4)cc23)c1 | 0.7 | 0.034 | -1.1 | -41 | 0 | nt | nt
COc1ccc(CCC(=O)Nc2ccc(-c3noc(-c4ccc(OC)c(OC)c4)n3)cc2)cc1 | -0.056 | -0.44 | -0.13 | 34 | 0 | nt | nt
COC(=O)c1ccc(NC(=O)C2C3C=CC(O3)C2C(=O)O)cc1 (centres undefined) | -0.39 | -0.5 | 0.11 | 8 | -1 | nt | nt
COCCCn1c(SCC(=O)n2c(C)c(C)c3ccccc32)nnc1-c1ccoc1C | -1.1 | 0.51 | 0.64 | 4 | -1 | nt | nt
Cn1ccnc1C(O)(c1nnc(-c2ccccc2)o1)C(F)(F)F (centres undefined) | 0.42 | -0.27 | 0.17 | 1 | -1 | nt | nt
O=C(CSc1c2c(nc3ccc(Cl)cc13)CCCC2)N1CCN(C(=O)c2ccco2)CC1 | nt | 2.3 | -1.2 | -3 | -1 | nt | nt
CC(=O)c1cccc(OCC(=O)c2cc(C)n(-c3cc(C)on3)c2C)c1 | -2 | 0.9 | -0.39 | 38 | 0 | nt | nt
O=c1c(-c2ccccc2)[n+]([O-])c2ccccc2n1O | -1.2 | 9.3* | -0.17 | 2 | 0 | 42 | 5.1
CCc1ccc(-c2nc(CN3CCCC(C(=O)O)C3)c(C)o2)cc1 (centres undefined) | -0.054 | -0.67 | -0.42 | -14 | -1 | nt | nt
CCCCNC(=O)CC1Nc2ccccc2NC1=O (centres undefined) | -0.56 | 7.9* | -0.48 | 13 | -1 | 30 | ?
COc1ccc(NCc2nnc(SCC(=O)c3ccc(OC)cc3)n2C)cc1 | -0.83 | -0.94 | -0.43 | 17 | -1 | nt | nt
COC(=O)c1cn(C(=O)c2cccs2)c2ccccc12 | 0.57 | 1.5 | 0 | nt | 0 | nt | nt
